Test results published in ChEMBL document CHEMBL1944562, “Design, synthesis of some new (2-aminothiazol-4-yl)methylester derivatives as possible antimicrobial and antitubercular agents” (2012).
In brackets after ≈: the same amount, converted by molar mass.

Key:
Format in all cases: functional
[1] = tested on: Mycolicibacterium smegmatis; experiment: Antitubercular activity against Mycobacterium smegmatis ATCC 19420 after 7 days by resazurin assay; conditions: ATCC 19420, 168 h
How it was run: (§1)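 Middlebrook 7H9 broth with 10% OADC, culture adjusted to McFarland 2. 50 µL culture added to 150 µL fresh medium. Stocks at 2 mg/mL in DMF, tested first at 1, 10 and 100 µg/mL, then at 0.3125-5 µg/mL. DMF controls. After 7 days at 37 °C, 0.01% resazurin added. Blue-to-pink change read for MIC.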

[2] = tested on: Aspergillus fumigatus; experiment: Antifungal activity against Aspergillus fumigatus NCIM N0.902 at MIC after 3 to 4 days
How it was run: (§2)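 Fungal suspension made by transferring a loopful of culture to 3 mL saline and seeding agar plates, 20 mL agar per dish, dried 1 h at 37 °C. Punched wells loaded with test compound in DMSO at its MIC. DMSO-only control. Triplicate plates held 3-4 days at 37 °C. Inhibition zone diameter measured.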

[3] = tested on: Aspergillus flavus; experiment: Antifungal activity against Aspergillus flavus NCIM N0.524 after 3 to 4 days by serial plate dilution method
[4] = tested on: Aspergillus flavus; experiment: Antifungal activity against Aspergillus flavus NCIM N0.524 at MIC after 3 to 4 days; how it was run: as §2
[5] = tested on: Trichophyton mentagrophytes; experiment: Antifungal activity against Trichophyton mentagrophytes at MIC after 3 to 4 days; how it was run: as §2
[6] = tested on: Klebsiella pneumoniae; experiment: Antibacterial activity against Klebsiella pneumoniae after 16 to 18 hrs by […]
[7] = tested on: Escherichia coli; experiment: Antibacterial activity against Escherichia coli ATCC 25922 at MIC after 3 to 4 days
How it was run: (§3)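 Agar well diffusion on seeded agar plates, 20 mL agar per dish, dried 1 h at 37 °C. Wells punched and loaded with test compound in DMSO at its MIC. DMSO-only control. Plates run in triplicate and kept 3-4 days at 37 °C. Inhibition zone diameter measured.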

[8] = tested on: Mycobacterium tuberculosis; experiment: Antitubercular activity against Mycobacterium tuberculosis H37Rv after 7 days by resazurin assay; conditions: 168 h
How it was run: (§4)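 M. tuberculosis H37Rv ATCC 27294 grown in Middlebrook 7H9 broth with 10% OADC and adjusted to McFarland 2. Culture was diluted 1:4 into fresh medium. Compounds came from 2 mg/mL DMF stocks, screened first at 1, 10 and 100, then at 0.3125–5. DMF-only controls were included. After 7 days at 37 °C, 0.01% resazurin was added; a blue-to-pink change marked growth, and the MIC was read.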

[9] = tested on: Candida albicans; experiment: Antifungal activity against Candida albicans at MIC after 3 to 4 days; how it was run: as §2
[10] = tested on: Pseudomonas aeruginosa; experiment: Antibacterial activity against Pseudomonas aeruginosa ATCC 27853 after 16 to 18 hrs by […]
[11] = tested on: Mycobacterium tuberculosis; experiment: Antitubercular activity against Mycobacterium tuberculosis H37Rv assessed as growth inhibition after 7 days by resazurin assay; how it was run: as §4
[12] = tested on: Escherichia coli; experiment: Antibacterial activity against Escherichia coli ATCC 25922 after 16 to 18 hrs by […]
[13] = tested on: Talaromyces marneffei; experiment: Antifungal activity against Penicillium marneffei at MIC after 3 to 4 days; how it was run: as §2
[14] = tested on: Trichophyton mentagrophytes; experiment: Antifungal activity against Trichophyton mentagrophytes after 3 to 4 days by serial plate dilution method
[15] = tested on: Talaromyces marneffei; experiment: Antifungal activity against Penicillium marneffei after 3 to 4 days by serial plate dilution method
[16] = tested on: Candida albicans; experiment: Antifungal activity against Candida albicans after 3 to 4 days by serial plate dilution method
[17] = tested on: Bacillus subtilis; experiment: Antibacterial activity against Bacillus subtilis at MIC after 3 to 4 days; how it was run: as §3
[18] = tested on: Aspergillus fumigatus; experiment: Antifungal activity against Aspergillus fumigatus NCIM N0.902 after 3 to 4 days by serial plate dilution method
[19] = tested on: Pseudomonas aeruginosa; experiment: Antibacterial activity against Pseudomonas aeruginosa ATCC 27853 at MIC after 3 to 4 days; how it was run: as §3
[20] = tested on: Staphylococcus aureus; experiment: Antibacterial activity against Staphylococcus aureus ATCC 25923 at […] after 3 to 4 days; how it was run: as §3
[21] = tested on: Bacillus subtilis; experiment: Antibacterial activity against Bacillus subtilis after 16 to 18 hrs by […]
[22] = tested on: Mycolicibacterium fortuitum; experiment: Antitubercular activity against Mycobacterium fortuitum ATCC 19542 after 7 days by resazurin assay; conditions: ATCC 19542, 168 h; how it was run: as §1
[23] = tested on: Staphylococcus aureus; experiment: Antibacterial activity against Staphylococcus aureus ATCC 25923 after 16 to 18 hrs by serial plate dilution method
[24] = tested on: Klebsiella pneumoniae; experiment: Antibacterial activity against Klebsiella pneumoniae at MIC after 3 to 4 days; how it was run: as §3

| SMILES | MIC [1] [µg/mL] | diameter of the inhibition zone (DIZ) [2] [mm] | MIC [3] [µg/mL] | diameter of the inhibition zone (DIZ) [4] [mm] | diameter of the inhibition zone (DIZ) [5] [mm] | MIC [6] [µg/mL] | diameter of the inhibition zone (DIZ) [7] [mm] | MIC [8] [µg/mL] | diameter of the inhibition zone (DIZ) [9] [mm] | growth inhibition (GI) [11] [%] | diameter of the inhibition zone (DIZ) [13] [mm] | MIC [14] [µg/mL] | MIC [15] [µg/mL] | MIC [16] [µg/mL] | diameter of the inhibition zone (DIZ) [17] [mm] | MIC [18] [µg/mL] | diameter of the inhibition zone (DIZ) [19] [mm] | diameter of the inhibition zone (DIZ) [20] [mm] | MIC [21] [µg/mL] | MIC [22] [µg/mL] | other results |
| --- | --- | --- | --- | --- | --- | --- | --- | --- | --- | --- | --- | --- | --- | --- | --- | --- | --- | --- | --- | --- | --- |
| Nc1nc(COC(=O)c2ccc(Cl)cc2)cs1 | > 100 | 16 | 25 (≈ 93 µM) | <10 | 16 | 6.25 (≈ 23.3 µM) | 16 | > 100 | <10 | 0 | <10 | 6.25 (≈ 23.3 µM) | 25 (≈ 93 µM) | 25 (≈ 93 µM) | 16 | 6.25 (≈ 23.3 µM) | 16 | 16 | 6.25 (≈ 23.3 µM) | > 100 | MIC [10]: 6.25 µg/mL (≈ 23.3 µM); MIC [12]: 6.25 µg/mL (≈ 23.3 µM); MIC [23]: 6.25 µg/mL (≈ 23.3 µM); diameter of the inhibition zone (DIZ) [24]: 16 mm |
| N#Cc1cccc(C(=O)OCc2csc(N)n2)n1 | > 100 | 11 | 6.25 (≈ 24 µM) | 16 | 11 | 25 (≈ 96.1 µM) | 11 | 10 (≈ 38.4 µM) | <10 | <90 | 16 | 12.5 (≈ 48 µM) | 6.25 (≈ 24 µM) | 25 (≈ 96.1 µM) | <10 | 12.5 (≈ 48 µM) | <10 | <10 | 25 (≈ 96.1 µM) | > 100 | MIC [10]: 25 µg/mL (≈ 96.1 µM); MIC [12]: 12.5 µg/mL (≈ 48 µM); MIC [23]: 25 µg/mL (≈ 96.1 µM); diameter of the inhibition zone (DIZ) [24]: <10 mm |
| Nc1nc(COC(=O)c2cc(F)cc(C(F)(F)F)c2)cs1 | > 100 | 16 | 6.25 (≈ 19.5 µM) | 16 | 16 | 25 (≈ 78.1 µM) | <10 | 1 (≈ 3.12 µM) | 16 | 90 | 16 | 6.25 (≈ 19.5 µM) | 6.25 (≈ 19.5 µM) | 6.25 (≈ 19.5 µM) | 11 | 6.25 (≈ 19.5 µM) | 11 | 11 | 12.5 (≈ 39 µM) | 10 (≈ 31.2 µM) | MIC [10]: 12.5 µg/mL (≈ 39 µM); MIC [12]: 25 µg/mL (≈ 78.1 µM); MIC [23]: 12.5 µg/mL (≈ 39 µM); diameter of the inhibition zone (DIZ) [24]: <10 mm |
| O=C(O)c1cn(C2CC2)c2cc(N3CCNCC3)c(F)cc2c1=O [CIPROFLOXACIN] | – | – | – | – | – | 6.25 (≈ 18.9 µM) | 30 | – | – | – | – | – | – | – | 21 | – | 16 | 22 | 1.56 (≈ 4.71 µM) | – | diameter of the inhibition zone (DIZ) [24]: 23 mm |
| CO[C@H]1/C=C/O[C@@]2(C)Oc3c(C)c(O)c4c(O)c(c(/C=N/N5CCN(C)CC5)c(O)c4c3C2=O)NC(=O)/C(C)=C\C=C\[C@H](C)[C@H](O)[C@@H](C)[C@@H](O)[C@@H](C)[C@H](OC(C)=O)[C@@H]1C [RIFAMPIN] | 1.5 (≈ 1.82 µM) | – | – | – | – | – | – | 0.5 (≈ 0.608 µM) | – | 95 | – | – | – | – | – | – | – | – | – | 1.5 (≈ 1.82 µM) | – |
| Cc1cc(C2CCCCC2)n(O)c(=O)c1.NCCO [CICLOPIROX OLAMINE] | – | 25 | 6.25 | 25 | 27 | – | – | – | 20 | – | 20 | 6.25 | 6.25 | 6.25 | – | 6.25 | – | – | – | – | – |
